Assay [1] has as its system Murine macrophages (J774.A1). Put plainly: Cytotoxicity assay. It is filed as cell-based. To be noted: for IC50: Mus musculus, J774.A1, 48 h; for J774.A1 SI (selectivity index): SI = IC50 mammalian cell/IC50 amastigotes (µg/mL). In outline:
(§1)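 Cells exposed 48 h at 37 °C, 5% CO2, to four concentrations (0.25-250 µg/mL) in triplicate. Amphotericin B reference (0.025-25 µg/mL); DMSO vehicle control. SRB read-out: fixation in cold 20% TCA, 30 min at 4 °C; 0.1% SRB in 1% acetic acid, 30 min; dye solubilised in 10 mM Trizma; OD 540 nm. IC50 by non-linear regression. SI = mammalian-cell IC50 / amastigote IC50.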

Assay [2] has as its system axenic amastigotes of Leishmania donovani. To be noted: ref Weniger et al. 2006, Kunert et al. 2008; cited from earlier work.
Assay [3] has as its system intracellular amastigotes of Leishmania (Leishmania) amazonensis. It is filed as cell-based, Leishmania (L.) amazonensis (IFLA/BR/1967/PH8). To be noted: for reduction of infection index: 72 h; for IC50: Peritoneal macrophage. In outline:
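Resident peritoneal macrophages from 6-week-old female BALB/c mice, 1 x 10^5/well in RPMI-1640 with 10% FCS and gentamicin, 1 h at 37 °C, 5% CO2. Infected with promastigotes (1 x 10^6/well), 4 h at 35 °C. Extract 50-12.5 µg/mL (24, 48, 72 h) or isolated compounds (72 h) at 35 °C. Giemsa staining; 200 cells counted per replicate. Infection index = % infected macrophages × mean amastigotes per macrophage. IC50 by non-linear dose-response regression.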

In assay [4] the test system is promastigotes of Leishmania donovani. To be noted: ref Camacho et al. 2000; cited from earlier work.
Assay [5] concerns fibroblast cells (NIH/3T3). Put plainly: Cytotoxicity assay. It is filed as cell-based, murine. To be noted: for IC50: Mus musculus, NIH3T3, 48 h; for NIH/3T3 SI (selectivity index): SI = IC50 mammalian cell/IC50 amastigotes (µg/mL). The method in brief: as §1
Assay [6] deals with NO production by L. amazonensis infected cells. Briefly: Nitric oxide. The format is cell-based, BALB/c mice. To be noted: for NO production: vs untreated infected cells; for production of nitric oxide (NO): treated infected cells, concentration not given. The method in brief: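 Supernatants were taken from infected BALB/c peritoneal macrophages treated as in the amastigote assay. Nitrite was quantified against a sodium nitrite standard curve (1-10 µM in RPMI). Results are mean ± SD, compared with untreated infected cells by Student's t test.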

[7] abbreviates: read-out: Intracellular amastigotes IC50.
[8] abbreviates: read-out: Intracellular amastigotes IC50 (µM).

The source of these data is PMC4325620 (Memórias do Instituto Oswaldo Cruz, 2014).

Read-outs that look alike come from different tables or passages of the source.

With `O=c1cc(-c2ccc(O)c(-c3c(O)cc(O)c4c(=O)cc(-c5ccc(O)cc5)oc34)c2)oc2cc(O)cc(O)c12` [Amentoflavone, amentoflavone], the IC50 in assay [1] (read-out: J774.A1 IC50) came to 3 µg/mL; in assay [1] (read-out: J774.A1 IC50 (µM)), 5.5 µM; in assay [3] (setting [7]) it was 0.1 µg/mL; in assay [3] (setting [8]), 0.2 µM; in assay [5] (read-out: NIH/3T3 IC50), 2.2 µg/mL; in assay [5] (read-out: NIH/3T3 IC50 (µM)) it was 4 µM. Moreover, in assay [1], the “J774.A1 SI (selectivity index)” value came out at 30. In addition, the “activity on axenic amastigotes” value in assay [2] is given as “not active”. The “reduction of infection index” value in assay [3] (all concentrations tested, compared to the control) is “greater than 90.6%”; in assay [3] (highest concentration (3 µg/mL)) it was roughly 100%. Moreover, the activity on promastigotes result in assay [4] is “poor activity”. In assay [5], the “NIH/3T3 SI (selectivity index)” value turned out to be 22. The NO production entry was “significantly lower” in assay [6] (0.75 µg/mL, 72 h, p < 0.01) and “significantly lower” in assay [6] (1.5 µg/mL, 72 h, p < 0.05). For the same compound, the “production of nitric oxide (NO)” value in assay [6] was “lower”.

Regarding `C[C@@H]1[C@H](O)[C@@H](C)/C=C/C=C/C=C/C=C/C=C/C=C/C=C/[C@H](O[C@@H]2O[C@H](C)[C@@H](O)[C@H](N)[C@@H]2O)C[C@@H]2O[C@](O)(C[C@@H](O)C[C@@H](O)[C@H](O)CC[C@@H](O)C[C@@H](O)CC(=O)O[C@H]1C)C[C@H](O)[C@H]2C(=O)O` [Amphotericin B, reference compound], the IC50 was found to be 4.3 µg/mL in assay [1] (read-out: J774.A1 IC50); 4.7 µM in assay [1] (read-out: J774.A1 IC50 (µM)); 0.03 µg/mL in assay [3] (setting [7]); 0.035 µM in assay [3] (setting [8]); 2.2 µg/mL in assay [5] (read-out: NIH/3T3 IC50); 2.2 µM in assay [5] (read-out: NIH/3T3 IC50 (µM)). In addition, the “J774.A1 SI (selectivity index)” value in assay [1] is 143.3. In assay [5], the “NIH/3T3 SI (selectivity index)” value was determined as 73.

With `O=c1cc(-c2ccc(O)c(-c3c(O)cc4oc(-c5ccc(O)cc5)cc(=O)c4c3O)c2)oc2cc(O)cc(O)c12` [Robustaflavone, robustaflavone], the IC50 was found to be 3.1 µg/mL in assay [1] (read-out: J774.A1 IC50); 5.7 µM in assay [1] (read-out: J774.A1 IC50 (µM)); 2.8 µg/mL in assay [3] (setting [7]); 5.3 µM in assay [3] (setting [8]); 25.5 µg/mL in assay [5] (read-out: NIH/3T3 IC50); 47.4 µM in assay [5] (read-out: NIH/3T3 IC50 (µM)). Moreover, in assay [1], the “J774.A1 SI (selectivity index)” value is given as 1.1. Further, the “reduction of infection index” value in assay [3] (12.5 µg/mL) was 90.8%. The “NIH/3T3 SI (selectivity index)” value in assay [5] turned out to be 9.1. The NO release result in assay [6] (highest concentration tested, 72 h) is “increased”. The “production of nitric oxide (NO)” value in assay [6] was “higher”.
